Data as given in ChEMBL document CHEMBL1759951, “Furostanol saponins from the rhizomes of Dioscorea japonica and their effects on NGF induction” (Bioorg Med Chem Lett, 2011).

Legend:
C6 = assay: Induction of NGF production in rat C6 cells at 20 uM after 24 hrs by ELISA relative to untreated control; format: functional
Outline: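 C6 glioma cells treated at 20 μM for 24 h; NGF released into C6-conditioned medium quantified by ELISA, reported as percentage of untreated control. Means ± SD from three independent experiments run in triplicate; Student's t-test versus control, p < 0.05.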

[1] = Cytotoxicity against rat C6 cells assessed as viable cells at 20 uM after 24 hrs by MTT assay; format: cell-based; conditions: read-out: Activity
Outline: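 C6 rat glioma cells exposed to test agent at 20 μM for 24 h; viability read by MTT and expressed as percentage of untreated control. Means ± SD of three independent experiments, each in triplicate; significance versus control by Student's t-test (p < 0.05).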

Question: Which Activity (C6) does the source give for `COCC(=O)c1ccc(O)cc1` here?
Answer: 105.6%

Question: What about the viability at 24 h, 20 µM [1] of the same compound?
Answer: 99.8%

Question: Which Activity (C6) does the source give for `CCCCO[C@]1(CO)O[C@H](CO)[C@@H](O)[C@@H]1O` here?
Answer: 117.5%

Question: What about the viability at 24 h, 20 µM [1] of the same compound?
Answer: 102%

Question: Which results are given for `COc1cc(CC[C@@H](O)C[C@@H](O)CCc2ccc(O)c(OC)c2)ccc1O`?
Answer: Activity (C6): 120.7%; viability at 24 h, 20 µM [1]: 102%

Question: With `NC(=O)NC1NC(=O)NC1=O` (centres undefined) [ALLANTOIN] as the compound, how does the Activity (C6) read?
Answer: 102.4%

Question: And the viability at 24 h, 20 µM [1]?
Answer: 100%

Question: With `COc1cc(O)cc(CCc2ccccc2O)c1` [BATATASIN IV] as the compound, how does the Activity (C6) read?
Answer: 106.1%

Question: And the viability at 24 h, 20 µM [1]?
Answer: 95%

Question: For `CC[C@H](CC[C@@H](C)[C@H]1CC[C@H]2[C@@H]3CC=C4C[C@@H](O)CC[C@]4(C)[C@H]3CC[C@]12C)C(C)C` [BETA-SITOSTEROL], which Activity (C6) is on record?
Answer: 106.1%

Question: What about the viability at 24 h, 20 µM [1] of the same compound?
Answer: 104%

Question: With `CC1=CC(=O)CC(C)(C)[C@@]1(O)/C=C/[C@@H](C)O` [BLUMENOL A] as the compound, how does the Activity (C6) read?
Answer: 122.2%

Question: And the viability at 24 h, 20 µM [1]?
Answer: 101%

Question: With `C[C@H](CC[C@@]1(O)O[C@H]2C[C@H]3[C@@H]4CC=C5C[C@@H](O[C@@H]6O[C@H](CO)[C@@H](O[C@@H]7OC[C@H](O)[C@H](O)[C@H]7O)[C@H](O)[C@H]6O[C@@H]6O[C@@H](C)[C@H](O)[C@@H](O)[C@H]6O)CC[C@]5(C)[C@H]4CC[C@]3(C)[C@H]2[C@@H]1C)CO[C@@H]1O[C@H](CO)[C@@H](O)[C@H](O)[C@H]1O` [COREAJAPONINS A] as the compound, how does the Activity (C6) read?
Answer: 107.2%

Question: What about the viability at 24 h, 20 µM [1] of the same compound?
Answer: 106%

Question: Which Activity (C6) does the source give for `CO[C@]1(CC[C@@H](C)CO[C@@H]2O[C@H](CO)[C@@H](O)[C@H](O)[C@H]2O)O[C@H]2C[C@H]3[C@@H]4CC=C5C[C@@H](O[C@@H]6O[C@H](CO)[C@@H](O[C@@H]7OC[C@H](O)[C@H](O)[C@H]7O)[C@H](O)[C@H]6O[C@@H]6O[C@@H](C)[C@H](O)[C@@H](O)[C@H]6O)CC[C@]5(C)[C@H]4CC[C@]3(C)[C@H]2[C@@H]1C` [COREAJAPONINS B] here?
Answer: 132.9%

Question: And the viability at 24 h, 20 µM [1]?
Answer: 98%

Question: Which results are given for `Oc1cc(O)cc(CCc2ccccc2)c1` [DIHYDROPINOSYLVIN]?
Answer: Activity (C6): 117%; viability at 24 h, 20 µM [1]: 105%

Question: For `CC(=O)CCc1ccc(O)cc1` [RASPBERRYKETONE], which Activity (C6) is on record?
Answer: 106.8%

Question: What about the viability at 24 h, 20 µM [1] of the same compound?
Answer: 101%

Question: What does the source list for `COc1cc(O)cc(CCc2ccccc2OC)c1` [STILBOSTEMINN]?
Answer: Activity (C6): 104.6%; viability at 24 h, 20 µM [1]: 104%
